EBI2 block – blocks human EBI2 receptor beta-arrestin signaling; EBI2 beta-arrestin recruitment, luminescence, 7a,25-OHC stimulated; inhibition, % at 5 µM; hit rate 0.81% among 360,000; in the data active means inhibition above about 38%;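 further: enzyme fragment complementation signal reports receptor beta-arrestin coupling in cells; 0% = agonist plus DMSO wells and 100% = wells without agonist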
CXCR6 inh – blocks human CXCR6 beta-arrestin recruitment; hit rate 0.36% among 360,000; O00574; CHO-K1 PathHunter CXCR6 beta-arrestin, luminescence; inhibition, % at 20 µM; in the data active means inhibition above about 34%, passing the limit was not always enough;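 further: antagonist mode with CXCL16 agonist at 10 nM final; 0% = 10 nM CXCL16 with DMSO and 100% = unstimulated wells without agonist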
Target sequence (O00574 whole entry, looked up): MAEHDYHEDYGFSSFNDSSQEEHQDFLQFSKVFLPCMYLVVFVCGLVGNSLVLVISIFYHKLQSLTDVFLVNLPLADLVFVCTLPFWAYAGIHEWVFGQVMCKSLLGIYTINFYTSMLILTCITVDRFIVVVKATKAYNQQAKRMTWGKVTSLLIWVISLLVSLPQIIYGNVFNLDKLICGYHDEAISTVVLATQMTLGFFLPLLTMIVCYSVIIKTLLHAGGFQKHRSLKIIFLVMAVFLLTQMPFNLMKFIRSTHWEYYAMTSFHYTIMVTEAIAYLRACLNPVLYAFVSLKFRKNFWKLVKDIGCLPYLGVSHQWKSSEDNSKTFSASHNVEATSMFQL
APJ antagonist – blocks the human apelin receptor APJ; CHO-K1 APJ beta-arrestin complementation, luminescence; hit rate 0.32% among 330,000; inhibition, % at 20 µM; P35414; AID 2521;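 active means inhibition above about 40% at 20 µM, limit read from the data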;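 further: cells challenged with 10 nM apelin-13 agonist together with compound; plate controls were apelin-13 plus DMSO wells for no effect and DMSO wells lacking apelin-13 for full effect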
CCR6 antagonist – blocks CCL20-driven beta-arrestin recruitment at human CCR6; inhibition, % at 20 µM; AID 493098; hit rate 0.49% among 340,000; P51684; CHO-K1 CCR6 PathHunter beta-arrestin, luminescence, CCL20-stimulated;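 active means compounds whose inhibition of the agonist-driven luminescence signal at 20 µM reaches about 50%, limit read from the data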;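 further: cells stimulated with CCL20 at 14 nM final; plate controls were DMSO with CCL20 for no effect and DMSO without agonist for full effect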
APJ agonist – activates the human apelin receptor APJ | AID 2520 | CHO-K1 APJ PathHunter beta-arrestin, luminescence; 0% DMSO wells, 100% apelin | hit rate 0.11% among 330,000 | activation, % at 20 µM | P35414;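 active means activation more than six SD over the plate average, tested at 20 µM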;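 further: 0% = DMSO alone and 100% = apelin-13 at 10 nM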
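Test system: CHO-K1 APJ beta-arrestin complementation cell line | Compound: Single test compound dose, 20 µM final, 1% DMSO | Incubation: Compound 90 min 25 °C, reagent 1 h | Measured by: beta-gal luminescence | Read-out basis: APJ–arrestin association signal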
APJ ag conf – APJ receptor agonism confirmation. shares compounds with APJ agonist. activation, % at 20 µM. AID 2764. CHO-K1 APJ PathHunter beta-arrestin, luminescence. hit rate 10% among 310;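 active means activation above 40%, taking the highest of four retests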;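 further: plate controls were DMSO wells for no effect and apelin-13 at 10 nM for full effect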
Starred values were filed as active, the others as inactive; . = no result shown. Only some compounds are listed: those with a hit (about 1.5% of all), similar ones and a draw of the others.

SMILES	EBI2 block	CXCR6 inh	APJ antagonist	CCR6 antagonist	APJ agonist	APJ ag conf
C/C(COc1ccccc1)=N\NC(=O)c1nnn(-c2nonc2N)c1CSc1ccccc1	-4	-4	-29	9	19*	32
CCCC(=O)N1CCN(c2ccc(NC(=O)c3cc4ccccc4o3)cc2Cl)CC1	-73	-12	-6	6	30*	10
CCOc1ccc(N2CC(NS(=O)(=O)c3cccnc3)CC2=O)cc1 (stereo unspecified)	-4	-5	2	9	-7	.
CCOc1ccc(Nc2nc(NCC3CCCO3)c3ccccc3n2)cc1 (stereo unspecified)	66*	8	-25	-3	13*	29
CCN1CCN(c2ccc(N=Cc3ccccc3O)cc2)CC1	1	-3	-8	-11	0	.
N/C(=N\OC(=O)c1ccc(Cl)c([N+](=O)[O-])c1)c1ccccn1	23	-21	-43	-18	17*	7
Cc1ccc(CNC(=S)N2CCOCC2)cc1	-10	-10	13	-3	-2	.
COc1ccc(NC(=O)CN(C)C(=O)Cn2c(=O)oc3ccccc32)cc1	0	3	7	8	-9	.
CN1CCN(c2ccc(NC(=O)COc3ccccc3[N+](=O)[O-])cc2)CC1	-8	7	-1	-3	-1	.
Cc1cccc(C2N=C(N)Nc3nc4ccccc4n32)c1 (stereo unspecified)	-11	-10	14	7	-2	.
N#Cc1cc2cc3ccccc3nc2n2c(=O)c3ccccc3nc12	-15	-18	-31	7	15*	3
Cc1cccc(C(=O)OCc2cc(=O)oc3c(C)c(C)ccc23)c1O	8	9	11	-6	24*	8
COc1ccc2oc(C(=O)Nc3ccc(S(=O)(=O)N(C)C4CCN(C)CC4)cc3)c(C)c2c1	-6	-13	4	-1	51*	12
O=C(C[n+]1cccc(O)c1)Nc1ccc(Br)cc1	-1	-1	-3	-4	-3	.
CC(=O)c1c(C)[nH]c(C(=O)OCc2cc(-c3ccco3)on2)c1C	-5	2	8	8	13*	4
O=C(Nc1ccccc1N1CCOCC1)c1ccc([N+](=O)[O-])s1	-30	3	-30	9	10*	27
COc1ccc(C(=O)O/N=C(\N)Cc2ccc(Cl)cc2)cc1OC	14	-2	-57	-7	12*	24
O=[N+]([O-])c1ccc(N/N=C/c2ccc(O)c(O)c2O)c(S(=O)(=O)N2CCOCC2)c1	12	7	15	51*	-5	.
Cc1cc(F)ccc1-c1cc(C(=O)NC(C)C)[nH]n1	2	-6	.	.	.	.
CS(=O)(=O)c1cnc(-c2ccccc2)nc1Sc1ccc(F)cc1	-23	0	-17	-3	18*	13
O=C(NCC(c1ccco1)N1CCc2ccccc2C1)c1ccccc1 (stereo unspecified)	-4	3	23	14	4	.
COc1ccc(OC)c2sc(N(CCCN(C)C)C(=O)c3ccc(S(=O)(=O)N4CCc5ccccc5C4)cc3)nc12	.	.	-59	.	45*	22
CCOC(=O)C1=C(O)/C(=C/c2ccc(-c3ccccc3C(=O)O)o2)SC1=Nc1ccc(C)cc1	40	7	.	24	.	.
CN1CCN(c2ccc(NC(=S)NC(=O)c3cccc4ccccc34)cc2)CC1	13	-1	-9	0	28*	-1
CCCn1nc(C(=O)NNC(=O)Cc2ccc(S(=O)(=O)N3CCOCC3)s2)c2ccccc2c1=O	0	2	-4	14	-3	.
O=C(CSc1nnc(-c2ccc(Cl)cc2)n1-c1ccc(Cl)cc1)N/N=C/c1ccco1	16	-22	-80	-34	18*	17
O=C(NCc1ccco1)c1cccc2c(-c3ccc(F)c(F)c3)coc12	5	4	.	.	.	.
Cc1onc(-c2ccccc2Cl)c1C(=O)O/N=C(\N)c1ccccc1	-14	-34	-112	-28	31*	21
O=C(CSc1nc2ccccc2c(=O)[nH]1)NCc1ccc(Cl)cc1	-2	-3	8	-2	0	.
